Results: ChEMBL document CHEMBL5329174, “Discovery of benzoxazole-thiazolidinone hybrids as promising antibacterial agents against Staphylococcus aureus and Enterococcus species” (RSC Med Chem, 2023)
In brackets after ≈: the same amount, converted by molar mass.

Assays:
Escherichia coli = assay: Antibacterial activity against Escherichia coli ATCC 25922 assessed as reduction in bacterial growth; format: functional
Procedure, shortened: (§1)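 CLSI broth microdilution in cation-supplemented Mueller–Hinton broth II; overnight starter cultures (37 °C, shaking, 18–24 h) adjusted by OD600 to ~10^6 CFU/mL. Compounds dosed from DMSO stocks (10 mg/mL stock) as two-fold dilutions, 64–0.5 mg/L. Plates held 37 °C, 18–24 h. MIC = lowest concentration without visible growth. Three independent runs, each in duplicate.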

Staphylococcus aureus [1] = assay: Antibacterial activity against Staphylococcus aureus ATCC 29213 assessed as reduction in bacterial growth; format: functional; procedure, shortened: as §1
Klebsiella pneumoniae = assay: Antibacterial activity against Klebsiella pneumoniae BAA-1705 assessed as reduction in bacterial growth; format: functional; procedure, shortened: as §1
Acinetobacter baumannii = assay: Antibacterial activity against Acinetobacter baumannii BAA-1605 assessed as reduction in bacterial growth; format: functional; procedure, shortened: as §1
Pseudomonas aeruginosa = assay: Antibacterial activity against Pseudomonas aeruginosa ATCC 27853 assessed as reduction in bacterial growth; format: functional; procedure, shortened: as §1
[2] = Cytotoxicity against african green monkey Vero cells assessed as reduction in cell viability incubated for 72 hrs by MTT assay; format: toxicity, cell-based; settings: chlorocebus sabaeus
Procedure, shortened: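 Vero (ATCC CCL-81) cells seeded at ~10^3 per well, 37 °C, 5% CO2. After 24 h, compound added at 100–12.5 μg/mL for 72 h. MTT then given for 4 h at 37 °C, formazan dissolved in DMSO, absorbance read at 540 nm. CC50 taken as the concentration giving 50% viability loss; doxorubicin as positive control; triplicate.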

[3] = Selectivity index, ratio of CC50 for cytotoxicity against african green monkey Vero cells assessed as reduction in cell viability to MIC for antibacterial activity against Staphylococcus aureus ATCC 29213 assessed as reduction in bacterial growth; format: toxicity, cell-based; settings: read-out: Selectivity Index
Staphylococcus aureus [4] = assay: Antibacterial activity against methicilin-resistant Staphylococcus aureus NRS 100 assessed as reduction in bacterial growth; format: functional
Procedure, shortened: (§2)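 CLSI broth microdilution in cation-supplemented Mueller–Hinton broth II. Starter cultures were grown overnight at 37 °C with shaking from a single MHA colony, then diluted by OD600 to ~10^6 CFU/mL. Compounds came from 10 mg/mL DMSO stocks and were tested two-fold from 64 to 0.5 mg/L. Plates were incubated 37 °C for 18–24 h. MIC was taken as the lowest concentration with no visible growth. Three independent runs, each in duplicate.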

Staphylococcus aureus [5] = assay: Antibacterial activity against methicilin-resistant Staphylococcus aureus NRS 119 assessed as reduction in bacterial growth; format: functional; procedure, shortened: as §2
Staphylococcus aureus [6] = assay: Antibacterial activity against methicilin-resistant Staphylococcus aureus NRS 129 assessed as reduction in bacterial growth; format: functional; procedure, shortened: as §2
Staphylococcus aureus [7] = assay: Antibacterial activity against methicilin-resistant Staphylococcus aureus NRS 186 assessed as reduction in bacterial growth; format: functional; procedure, shortened: as §2
Staphylococcus aureus [8] = assay: Antibacterial activity against methicilin-resistant Staphylococcus aureus NRS 191 assessed as reduction in bacterial growth; format: functional; procedure, shortened: as §2
Staphylococcus aureus [9] = assay: Antibacterial activity against methicilin-resistant Staphylococcus aureus NRS 192 assessed as reduction in bacterial growth; format: functional; procedure, shortened: as §2
Staphylococcus aureus [10] = assay: Antibacterial activity against methicilin-resistant Staphylococcus aureus NRS 193 assessed as reduction in bacterial growth; format: functional; procedure, shortened: as §2
Staphylococcus aureus [11] = assay: Antibacterial activity against methicilin-resistant Staphylococcus aureus NRS 194 assessed as reduction in bacterial growth; format: functional; procedure, shortened: as §2
Staphylococcus aureus [12] = assay: Antibacterial activity against methicilin-resistant Staphylococcus aureus NRS 198 assessed as reduction in bacterial growth; format: functional; procedure, shortened: as §2
Staphylococcus aureus [13] = assay: Antibacterial activity against vancomycin-resistant Staphylococcus aureus VRS 1 assessed as reduction in bacterial growth; format: functional; procedure, shortened: as §2
Staphylococcus aureus [14] = assay: Antibacterial activity against vancomycin-resistant Staphylococcus aureus VRS 4 assessed as reduction in bacterial growth; format: functional; procedure, shortened: as §2
Staphylococcus aureus [15] = assay: Antibacterial activity against vancomycin-resistant Staphylococcus aureus VRS 12 assessed as reduction in bacterial growth; format: functional; procedure, shortened: as §2
Enterococcus faecalis [16] = assay: Antibacterial activity against vancomycin-susceptible Enterococcus faecalis NR 31884 assessed as inhibition of bacterial growth incubated for 18 to 24 hrs by broth microdilution assay; format: functional; settings: time 18-24 hrs; procedure, shortened: as §1
Enterococcus faecalis [17] = assay: Antibacterial activity against vancomycin-susceptible Enterococcus faecalis NR 31885 assessed as inhibition of bacterial growth incubated for 18 to 24 hrs by broth microdilution assay; format: functional; settings: time 18-24 hrs; procedure, shortened: as §1
Enterococcus faecalis [18] = assay: Antibacterial activity against vancomycin-susceptible Enterococcus faecalis NR 31886 assessed as inhibition of bacterial growth incubated for 18 to 24 hrs by broth microdilution assay; format: functional; settings: time 18-24 hrs; procedure, shortened: as §1
Enterococcus faecalis [19] = assay: Antibacterial activity against vancomycin-susceptible Enterococcus faecalis NR 31887 assessed as inhibition of bacterial growth incubated for 18 to 24 hrs by broth microdilution assay; format: functional; settings: time 18-24 hrs; procedure, shortened: as §1
Enterococcus faecalis [20] = assay: Antibacterial activity against vancomycin-susceptible Enterococcus faecalis NR 31888 assessed as inhibition of bacterial growth incubated for 18 to 24 hrs by broth microdilution assay; format: functional; settings: time 18-24 hrs; procedure, shortened: as §1
Enterococcus faecium [21] = assay: Antibacterial activity against vancomycin-resistant Enterococcus faecium NR 31903 assessed as inhibition of bacterial growth
Enterococcus faecium [22] = assay: Antibacterial activity against vancomycin-resistant Enterococcus faecium NR 31909 assessed as inhibition of bacterial growth
Enterococcus faecium [23] = assay: Antibacterial activity against vancomycin-resistant Enterococcus faecium NR 31912 assessed as inhibition of bacterial growth

Structure (SMILES)	MIC (Escherichia coli)	MIC (Staphylococcus aureus [1])	MIC (Klebsiella pneumoniae)	MIC (Acinetobacter baumannii)	MIC (Pseudomonas aeruginosa)	MIC (Enterococcus faecalis [16])	MIC (Enterococcus faecalis [17])	MIC (Enterococcus faecalis [18])	MIC (Enterococcus faecalis [19])	MIC (Enterococcus faecalis [20])	MIC (Enterococcus faecium [21])	MIC (Enterococcus faecium [22])	MIC (Enterococcus faecium [23])	further results
COc1cc(/C=C2\S/C(=N/c3nc4ccccc4o3)NC2=O)ccc1O	> 64 µg/mL	2 µg/mL (≈ 5.44 µM)	> 64 µg/mL	> 64 µg/mL	> 64 µg/mL	16 µg/mL (≈ 43.6 µM)	16 µg/mL (≈ 43.6 µM)	16 µg/mL (≈ 43.6 µM)	16 µg/mL (≈ 43.6 µM)	16 µg/mL (≈ 43.6 µM)	4 µg/mL (≈ 10.9 µM)	0.25 µg/mL (≈ 0.68 µM)	0.25 µg/mL (≈ 0.68 µM)	CC50 at 72 h [2]: > 40 µg/mL; selectivity ratio [3]: > 20; MIC (Staphylococcus aureus [4]): 2 µg/mL (≈ 5.44 µM); MIC (Staphylococcus aureus [5]): 4 µg/mL (≈ 10.9 µM); MIC (Staphylococcus aureus [6]): 4 µg/mL (≈ 10.9 µM); MIC (Staphylococcus aureus [7]): 2 µg/mL (≈ 5.44 µM); MIC (Staphylococcus aureus [8]): 2 µg/mL (≈ 5.44 µM); MIC (Staphylococcus aureus [9]): 4 µg/mL (≈ 10.9 µM); MIC (Staphylococcus aureus [10]): 4 µg/mL (≈ 10.9 µM); MIC (Staphylococcus aureus [11]): 4 µg/mL (≈ 10.9 µM); MIC (Staphylococcus aureus [12]): 4 µg/mL (≈ 10.9 µM); MIC (Staphylococcus aureus [13]): 4 µg/mL (≈ 10.9 µM); MIC (Staphylococcus aureus [14]): 4 µg/mL (≈ 10.9 µM); MIC (Staphylococcus aureus [15]): 2 µg/mL (≈ 5.44 µM)
O=C1N/C(=N\c2nc3ccccc3o2)S/C1=C\c1ccc(F)cc1	> 64 µg/mL	8 µg/mL (≈ 23.6 µM)	> 64 µg/mL	> 64 µg/mL	> 64 µg/mL	–	–	–	–	–	–	–	–	–
CN(C)c1ccc(O)c2c1C[C@H]1C[C@H]3[C@H](N(C)C)C(O)=C(C(N)=O)C(=O)[C@@]3(O)C(O)=C1C2=O [MINOCYCLINE]	–	–	–	–	–	0.5 µg/mL (≈ 1.09 µM)	0.5 µg/mL (≈ 1.09 µM)	0.5 µg/mL (≈ 1.09 µM)	8 µg/mL (≈ 17.5 µM)	0.5 µg/mL (≈ 1.09 µM)	8 µg/mL (≈ 17.5 µM)	8 µg/mL (≈ 17.5 µM)	8 µg/mL (≈ 17.5 µM)	–
O=C1CS/C(=N/c2nc3ccccc3o2)N1	> 64 µg/mL	8 µg/mL (≈ 34.3 µM)	> 64 µg/mL	> 64 µg/mL	> 64 µg/mL	–	–	–	–	–	–	–	–	–
COc1ccc(/C=C2\S/C(=N/c3nc4ccccc4o3)NC2=O)cc1	> 64 µg/mL	> 64 µg/mL	> 64 µg/mL	> 64 µg/mL	> 64 µg/mL	–	–	–	–	–	–	–	–	–
C[C@H]1COc2c(N3CCN(C)CC3)c(F)cc3c(=O)c(C(=O)O)cn1c23 [LEVOFLOXACIN ANHYDROUS]	–	0.125 µg/mL (≈ 0.346 µM)	64 µg/mL (≈ 177 µM)	–	–	0.25 µg/mL (≈ 0.692 µM)	0.25 µg/mL (≈ 0.692 µM)	0.25 µg/mL (≈ 0.692 µM)	0.25 µg/mL (≈ 0.692 µM)	0.25 µg/mL (≈ 0.692 µM)	> 64 µg/mL	64 µg/mL (≈ 177 µM)	64 µg/mL (≈ 177 µM)	CC50 at 72 h [2]: > 100 µg/mL; MIC (Staphylococcus aureus [4]): 0.25 µg/mL (≈ 0.692 µM); MIC (Staphylococcus aureus [5]): 16 µg/mL (≈ 44.3 µM); MIC (Staphylococcus aureus [6]): 0.25 µg/mL (≈ 0.692 µM); MIC (Staphylococcus aureus [7]): 8 µg/mL (≈ 22.1 µM); MIC (Staphylococcus aureus [8]): 16 µg/mL (≈ 44.3 µM); MIC (Staphylococcus aureus [9]): 8 µg/mL (≈ 22.1 µM); MIC (Staphylococcus aureus [10]): 32 µg/mL (≈ 88.6 µM); MIC (Staphylococcus aureus [11]): 0.125 µg/mL (≈ 0.346 µM); MIC (Staphylococcus aureus [12]): 32 µg/mL (≈ 88.6 µM); MIC (Staphylococcus aureus [13]): 64 µg/mL (≈ 177 µM); MIC (Staphylococcus aureus [14]): > 64 µg/mL; MIC (Staphylococcus aureus [15]): 32 µg/mL (≈ 88.6 µM)
O=C1N/C(=N\c2nc3ccccc3o2)S/C1=C\c1ccco1	> 64 µg/mL	8 µg/mL (≈ 25.7 µM)	> 64 µg/mL	> 64 µg/mL	> 64 µg/mL	–	–	–	–	–	–	–	–	–
